# According to ChEMBL document CHEMBL3585304, “Synthesis and evaluation of tamoxifen derivatives with a long alkyl side chain as selective estrogen receptor down-regulators” (Bioorg Med Chem, 2015):
# Active and inactive are the calls of the source. No cut-off for these calls is given here.
# Assays:
# Estrogen receptor = target: T1, Estrogen receptor (Homo sapiens, UniProt P03372); test: Inhibition of ERalpha (unknown origin) by fluorescence polarization-based competition binding assay
# T1 sequence (P03372 whole entry): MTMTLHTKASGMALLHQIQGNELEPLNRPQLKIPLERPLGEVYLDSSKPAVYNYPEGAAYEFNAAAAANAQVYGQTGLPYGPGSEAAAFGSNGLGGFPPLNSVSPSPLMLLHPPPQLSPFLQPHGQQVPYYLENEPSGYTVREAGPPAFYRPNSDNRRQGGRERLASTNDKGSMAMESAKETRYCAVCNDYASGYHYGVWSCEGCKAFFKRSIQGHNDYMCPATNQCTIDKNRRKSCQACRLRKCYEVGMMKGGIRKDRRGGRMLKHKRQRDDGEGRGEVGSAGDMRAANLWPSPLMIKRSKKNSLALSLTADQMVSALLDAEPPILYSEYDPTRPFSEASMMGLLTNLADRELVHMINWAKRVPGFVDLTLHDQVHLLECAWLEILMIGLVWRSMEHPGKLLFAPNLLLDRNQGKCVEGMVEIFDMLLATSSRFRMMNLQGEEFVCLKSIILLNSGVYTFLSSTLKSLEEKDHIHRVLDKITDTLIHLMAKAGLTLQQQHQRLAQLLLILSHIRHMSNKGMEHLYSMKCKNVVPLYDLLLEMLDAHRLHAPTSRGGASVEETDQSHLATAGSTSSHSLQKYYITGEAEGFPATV
# MCF7 [1] = test: Reduction in endogenous ERalpha expression in human MCF7 cells at 10 uM after 6 hrs by Western blot analysis; assay type: functional, cell-based
# Outline: (§1)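 MCF-7 cells exposed to compounds (10 µM shown for the chain-length series) for 6 h. Cells lysed in 1% SDS, 0.1 M Tris–HCl pH 7.0, 10% glycerol and boiled 10 min. Protein measured by BCA, and equal amounts run on SDS–PAGE, transferred to PVDF and immunoblotted for endogenous ERα.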
# MCF7 [2] = test: Reduction in endogenous ERalpha expression in human MCF7 cells after 6 hrs by Western blot analysis; assay type: functional, cell-based; outline: as §1
# MCF7 [3] = test: Reduction in endogenous ERalpha expression in human MCF7 cells at 0.1 to 1 uM after 6 hrs by Western blot analysis in presence of 10 uM MG132 proteasome inhibitor; assay type: functional, cell-based
# Outline: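 MCF-7 cells incubated 6 h with graded compound concentrations, with or without proteasome inhibitor MG132 (10 µM). Lysis in 1% SDS, 0.1 M Tris–HCl pH 7.0, 10% glycerol, then boiling 10 min. BCA protein assay, equal loading on SDS–PAGE, PVDF transfer, and Western blot detection of ERα.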
Structure (SMILES),IC50 (Estrogen receptor) [nM],inhibition (MCF7 [1]),inhibition (MCF7 [2]),inhibition (MCF7 [3])
CCCCCCNCCOc1ccc(/C(=C(/CC)c2ccccc2)c2ccc(O)cc2)cc1,151,inactive,–,–
CCCCCCCCCCCCCCCCCCNCCOc1ccc(/C(=C(/CC)c2ccccc2)c2ccc(O)cc2)cc1,> 100000,–,–,–
CCC(=C(c1ccc(O)cc1)c1ccc(OCCN(C)C)cc1)c1ccccc1,–,inactive,–,–
CCCCCCCCCCCCNCCOc1ccc(/C(=C(/CC)c2ccccc2)c2ccc(O)cc2)cc1,14,–,–,–
CCCCCCCCNCCOc1ccc(/C(=C(/CC)c2ccccc2)c2ccc(O)cc2)cc1,53,inactive,–,–
CCCCCCCCCCNCCOc1ccc(/C(=C(/CC)c2ccccc2)c2ccc(O)cc2)cc1,3.6,Active,–,–
CC/C(=C(\c1ccc(O)cc1)c1ccc(OCCNC)cc1)c1ccccc1,–,inactive,–,–
CCCCCCCCCCCCCCCCNCCOc1ccc(/C(=C(/CC)c2ccccc2)c2ccc(O)cc2)cc1,4.8,inactive,–,–
CC/C(=C(\c1ccc(O)cc1)c1ccc(OCCNCCCCCCCCCCO)cc1)c1ccccc1,210,inactive,–,–
CCCCCCCCCCCCCCNCCOc1ccc(/C(=C(/CC)c2ccccc2)c2ccc(O)cc2)cc1,11,inactive,–,–
CC/C(=C(\c1ccc(O)cc1)c1ccc(OCCNCCCCCCCCCCF)cc1)c1ccccc1,3.4,Active,Dose-dependent effect,inactive
